Assay results from different studies.
Target: Homeodomain-interacting protein kinase 2 (HIPK2, Homo sapiens, UniProt Q9H2X6)

| SMILES | assay | setting | endpoint | value |
| --- | --- | --- | --- | --- |
| O=C(O)c1ccc2c(c1)nc(NCc1ccccc1)c1ncncc12 | enzyme activity, inhibitor, radiometric | 1 µM | remaining activity | 39% |
| NS(=O)(=O)c1cc(NC(=O)Cc2ccccc2)ccc1Oc1cccc(Cl)c1 | cell-free assay, competition with immobilised ligand | 1 µM | remaining binding | 62% |
| COc1cc2ncnc(Nc3ccc(Oc4ccccc4)c(C)c3C)c2cc1OC | enzyme activity, inhibitor | 1 µM | inhibition | 1% |
| Cc1ccc(Nc2nccc(N(C)c3ccc4c(C)n(C)nc4c3)n2)cc1S(N)(=O)=O | enzyme activity, inhibitor | 10 µM | inhibition | 21% |
| N#CCCc1ccc2c(c1)-c1[nH]c3ccc([N+](=O)[O-])cc3c1CC(=O)N2 | cell-free assay | 0.5 µM | remaining signal | 106% |
| CCCCN(CCCC)C(=O)CN1C[C@H](c2cc(OC)c3c(c2)OCO3)[C@@H](C(=O)O)[C@@H]1CC(C)(C)CCC | cell-free assay, competition with immobilised ligand | 1 µM | remaining binding | 82.3% |
| O=C(O)c1ccc2c(c1)nc(Nc1ccc3ccccc3c1)c1ccncc12 | enzyme activity, inhibitor, radiometric | 1 µM | remaining activity | 4% |
| O=C1Nc2ccc(Cl)cc2C1=Cc1cc(Cl)c(O)c(Cl)c1 | cell-free assay | 0.5 µM | remaining signal | 122% |
| O=C(O)c1ccc2c(c1)nc(NCCc1cccc(F)c1)c1ccncc12 | enzyme activity, inhibitor, radiometric | 1 µM | remaining activity | 4% |
| COc1cc(/C=C/C(=O)CC(=O)/C=C/c2ccc(O)c(OC)c2)ccc1O | enzyme activity, inhibitor | 1 µM | activity vs control | 54% |
| CCOc1cc(-c2nncn2C)ccc1Nc1ncc2cc(C)nc(NCC(C)(C)C)c2n1 | enzyme activity, inhibitor, FRET | 1 µM | inhibition | < 15% |
| CNC(=O)Nc1ccc2c(c1)[C@@]1(CC2)OC(=O)N(CC(=O)N(Cc2ccc(F)cc2)[C@@H](C)C(F)(F)F)C1=O | cell-free assay, competition with immobilised ligand | 1 µM | remaining binding | 78% |
| O=C(O)c1ccc2c(c1)nc(Nc1ccc3ccccc3c1)c1ncncc12 | enzyme activity, inhibitor, radiometric | 1 µM | remaining activity | -3% |
| CNC(=O)Nc1ccc2c(c1)CC[C@@]21OC(=O)N(CC(=O)N(Cc2ccc(F)cc2)[C@@H](C)C(F)(F)F)C1=O | cell-free assay, competition with immobilised ligand | 1 µM | remaining binding | 95% |
| N#Cc1cccc(Nc2nc3cc(C(=O)O)ccc3c3cnccc23)c1 | enzyme activity, inhibitor, radiometric | 1 µM | remaining activity | -1% |
| CN1CCN(c2cnc3c(C4CCN(C(=O)c5ccc(OC(F)(F)F)cc5N)CC4)ncnc3c2)CC1 | cell-free assay, competition with immobilised ligand | 1 µM | remaining binding | 100% |
| CN(c1ncccc1CNc1nc(Nc2ccc3c(c2)CC(=O)N3)ncc1C(F)(F)F)S(C)(=O)=O | enzyme activity, inhibitor | 1 µM | inhibition | 85.7% |
| Nc1ncnc2occ(-c3ccc(NC(=O)Nc4cc(C(F)(F)F)ccc4F)cc3)c12 | cell-free assay, inhibitor | 20 µM | remaining signal | 0.05% |
| CN([C@@H]1CCc2c(CC(=O)O)c3ccccc3n2C1)S(=O)(=O)c1ccc(F)cc1 | cell-free assay, competition with immobilised ligand | 1 µM | remaining binding | 100% |
| N#Cc1cccc(Nc2nc3cc(C(=O)O)ccc3c3cncnc23)c1 | enzyme activity, inhibitor, radiometric | 1 µM | remaining activity | 3% |
| COc1cc2nccc(Oc3ccc(NC(=O)c4c5n(n(-c6ccc(F)cc6)c4=O)CCCC5)cc3)c2cc1OC | enzyme activity, inhibitor | 0.1 µM | inhibition | 10% |
| Cc1nc(N2CC[C@@H](O)C2)ncc1-c1cc(C(F)(F)F)cc2[nH]ncc12 | binding, competition with immobilised ligand | 1 µM | remaining binding | 74% |
| COc1cccc(Nc2nc3cc(C(=O)O)ccc3c3cnccc23)c1 | enzyme activity, inhibitor, radiometric | 1 µM | remaining activity | 2% |
| COc1cc(-c2cc(-c3ccc(N4CCNCC4)cc3)cnc2C)cc(OC)c1OC | enzyme activity, inhibitor | 0.1 µM | inhibition | 1% |
| O=C(O)c1ccc2c(c1)nc(Nc1ccccc1Cl)c1ncncc12 | enzyme activity, inhibitor, radiometric | 1 µM | remaining activity | 3% |
| O=C1NC(c2ccccn2)Sc2ccccc21 (stereo not drawn) | cell-free assay, competition with immobilised ligand | 1 µM | remaining binding | 80% |
| CCN(CC)CCNC(=O)c1c(C)[nH]c(/C=C2\C(=O)Nc3ccc(F)cc32)c1C | enzyme activity, inhibitor | 0.3 µM | inhibition | 20% |
